The source of these data is ChEMBL document CHEMBL1132456 (J Med Chem, 1999).

Broadly, the Ki is a dissociation constant, usually derived from enzyme kinetics or from competition with a known ligand. Read a high Ki as weaker binding. By EC50 is commonly meant the concentration needed to bring the measured effect to its halfway point. Broadly, the IC50 is the concentration that gives 50% inhibition. Lower therefore signals greater potency in that assay.

Data set [1] has as its target Human immunodeficiency virus type 1 reverse transcriptase (Human immunodeficiency virus 1, UniProt Q72547). The data set is described as follows: In vitro inhibitory activity against HIV-1 wild type reverse transcriptase (RT).
Data set [2] relates to C8166. The data set is described as follows: The compound was tested for inhibition against HIV-III B from C8 166 cell lines. The format is functional, cell-based. The settings on record: Homo sapiens. In outline:
(§1)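 C8166 cells at 90 × 10³ cells/mL infected with 100 TCID₅₀ HIV with or without compound for 2 h at 37 °C. Cells washed, replated at 35 × 10³ cells/200 μL, and kept 5 days with drug. Cytopathic protection and toxicity both read by MTT (OD 490/650 nm). EC₅₀ and IC₅₀ from median effect equation; SI = IC₅₀/EC₅₀.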

Data set [3] in a line: The compound was tested for cytotoxicity against Human Lymphocytes. The settings on record: read-out: TC50 (the source's name). In outline:
(§2)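 Cells seeded in 96-well plates: human PHA-stimulated lymphocytes 20 000, 3T3 10 000, NSO 3 000, Daudi 300 per well. Graded compound concentrations added 12 h after plating; 48 h exposure. MTT (5 mg/mL stock) added for 2 h at 37 °C, then SDS/DMF extraction buffer overnight. OD read at 570 nm, blank subtracted, reported as OD × 1000.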

For data set [4], the target named is Human immunodeficiency virus type 1 reverse transcriptase (Human immunodeficiency virus 1, UniProt Q72547, Y188L). The data set is described as follows: In vitro inhibitory activity against HIV-1 mutant Reverse transcriptase containing the single amino acid substitution Y188L. In outline: (§3)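 Template poly(rA):oligo(dT) (0.3 μM 3'-OH ends) with 10 μM [3H]dTTP, incubated at 37 °C. Acid-precipitable counts taken on filters. Inhibitor spanned 0.2–5 Ki. Ki came from Lineweaver–Burk and Dixon plots, triplicate runs.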

A short description of data set [5]: The compound was tested for cytotoxicity against 3T3 fibroblast murine cell line. The format is cell-based. As to conditions: mouse, NIH3T3 fibroblast cells; read-out: TC50 (the source's name). In outline: as §2
The target of data set [6] is Human immunodeficiency virus type 1 reverse transcriptase (Human immunodeficiency virus 1, UniProt Q72547, K103N). The data set is described as follows: In vitro inhibitory activity against HIV-1 mutant Reverse transcriptase containing the single amino acid substitution K103N. In outline:
as §3

The nature of data set [7]: The compound was tested for cytotoxicity against Daudi human cell line. It is filed as cell-based. The settings on record: Daudi cells, read-out: TC50 (the source's name). In outline:
as §2

Data set [8] has as its target Human immunodeficiency virus type 1 reverse transcriptase (Human immunodeficiency virus 1, UniProt Q72547, V106A). The data set is described as follows: In vitro inhibitory activity against HIV-1 mutant Reverse transcriptase containing the single amino acid substitution V106A. The method, boiled down: as §3
The target in data set [9] is Human immunodeficiency virus type 1 reverse transcriptase (Human immunodeficiency virus 1, UniProt Q72547, Y181I). The data set is described as follows: In vitro inhibitory activity against HIV-1 mutant Reverse transcriptase containing the single amino acid substitution Y181I. In outline:
as §3

For data set [10], the target named is Human immunodeficiency virus type 1 reverse transcriptase (Human immunodeficiency virus 1, UniProt Q72547, L100I). The data set is described as follows: In vitro inhibitory activity against HIV-1 mutant Reverse transcriptase containing the single amino acid substitution L100I. In outline:
as §3

Data set [11] has as its system CEM-SS. The data set is described as follows: The compound was tested for inhibition against HIV-1 from CEM-SS cell lines. The format is functional, cell-based. As to conditions: Homo sapiens. In outline:
(§4)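 Testing by the NCI AIDS Antiviral Screening Program: protection of HIV-1-infected CEM-SS T4 lymphocytes from cell death, run alongside an AZT control. EC₅₀ is the concentration giving 50% survival of infected cells relative to uninfected untreated controls. IC₅₀ is the concentration giving 50% survival of uninfected cells. SI = IC₅₀/EC₅₀.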

The nature of data set [12]: The compound was tested for cytotoxicity against NSO murine cell lines. It is filed as cell-based. As to conditions: mouse, NSO cells; read-out: TC50 (the source's name). The method, boiled down:
as §2

Data set [13] concerns Human immunodeficiency virus 3. The data set is described as follows: The compound was tested in presence of AZT for Anti-viral activity of compound in C8166 cells infected with HIV-IIIB. The format is functional, organism-based. As to conditions: Human immunodeficiency virus 1, IIIB. In outline: (§5)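 C8166 cells at 90 × 10³ cells/mL exposed to 100 TCID₅₀ HIV with or without drug (alone, or together with AZT) for 2 h at 37 °C, 5% CO₂. Cells then washed and replated at 35 × 10³ cells/200 μL and cultured 5 days with the same drug levels. Protection from cytopathic effect read by MTT at 490/650 nm; EC₅₀ from median effect equation.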

For data set [14], the system named is Human immunodeficiency virus 3. The data set is described as follows: The compound was tested for Anti-viral activity of compound alone in C8166 cells infected with HIV-IIIB. The format is functional, organism-based. As to conditions: Human immunodeficiency virus 1, IIIB. The method, boiled down:
as §5

Data set [15] in a line: The compound was tested for cytotoxicity against NSO murine cell line. It is filed as cell-based. As to conditions: mouse, NSO cells; read-out: TC50 (the source's name). In outline:
as §2

Data set [16] can be described thus: […] index values calculated at 50% viral activity using mutually nonexclusive forms of equation. In outline:
(§6)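 Chou–Talalay multiple drug effect analysis of compound combined with AZT in acutely HIV-infected C8166 cells. Combination index computed at 50% effect under the mutually exclusive or mutually nonexclusive assumption.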

Data set [17] in a line: […] index values calculated at 50% viral activity using mutually exclusive forms of equation. In outline: as §6
In data set [18] the test system is Human immunodeficiency virus 3. The data set is described as follows: The compound was tested for Anti-viral activity of AZT with compound in C8166 cells infected with HIV-IIIB. The format is functional, organism-based. As to conditions: Human immunodeficiency virus 1, IIIB. The method, boiled down: as §5
For data set [19], the system named is Human immunodeficiency virus 3. The data set is described as follows: (§7) The compound was tested for inhibition against HIV-III B from C8 166 cell lines. The settings on record: Human immunodeficiency virus 1, IIIB, C8166. The format is functional, organism-based. The method, boiled down:
as §1

The test system of data set [20] is Human immunodeficiency virus 1. The data set is described as follows: (§8) The compound was tested for inhibition against HIV-1 from CEM-SS cell lines. It is filed as functional, organism-based. As to conditions: Human immunodeficiency virus 1, CEM-SS. In outline:
as §4

Data set [21] concerns Human immunodeficiency virus 3. The data set is described as follows: The compound was tested in presence of AZT for Anti-viral of compound in C8166 cells infected with HIV-IIIB. The format is functional, organism-based. The settings on record: Human immunodeficiency virus 1, IIIB. The method, boiled down:
as §5

In data set [22] the test system is C8166. The description is as §7. The format is functional, cell-based. The settings on record: Homo sapiens. In outline: as §1
The subject of data set [23] is CEM-SS. The data set is described as §8. The settings on record: Homo sapiens. It is filed as functional, cell-based. In outline:
as §4

In the case of `CCC1(c2ccccc2)Oc2ccccc2-n2cccc2C1=O` (stereo not given), the Ki in data set [1] is 190 nM; in data set [4] it was more than 10000 nM; in data set [6], 7700 nM; in data set [8], 3900 nM; in data set [9], more than 10 µM; in [10], 750 nM. Moreover, the values for the EC50 in the data set on C8166 [2] and with CEM-SS [11] were 800 nM and 470 nM, respectively. In the data set with C8166 [2], the IC50 is 10 µM. Further, the CC50 in data set [3] came out at 32 µM; in data set [5], 33 µM; in data set [7], 26 µM; in [12], 24 µM.
As to `CCC1(c2cccs2)Oc2ccccc2-n2cccc2C1=O` (stereo not given), the inhibitory constant (Ki) in data set [1] stood at 30 nM; in data set [4] it was 300 nM; in data set [6], 400 nM; in data set [8], 110 nM; in data set [9], 0.97 µM; in data set [10] it was 70 nM. For the same molecule, in the data set with CEM-SS [11], the EC50 amounted to 115 nM. The molecule further gave an IC50 in the data set on CEM-SS [11] of 11 µM.
As for `CCC1(c2ccccc2)Oc2cccnc2-n2cccc2C1=O` (stereo not given), the inhibitory constant (Ki) in data set [1] worked out at 22 nM; in data set [4], 1500 nM; in data set [6], 300 nM; in data set [8], 70 nM; in [9], 4 µM; in data set [10], 40 nM. Besides, the EC50 in the data set on C8166 [2] amounted to 54 nM; in data set [13], 17 nM; in [14], 54 nM; with CEM-SS [11], 69 nM; in [18], 3.17 nM. Moreover, the IC50 with C8166 [2] was determined as 6 µM; in the data set on CEM-SS [11], 3.9 µM. Further, the CC50 amounted to 13 µM in [3], 10 µM in [5], 13 µM in data set [7] and 14 µM in data set [15]. The CI is 0.303 in [16] and 0.302 in [17].
As to `CCC1(c2ccc(C)cc2)Oc2ccccc2-n2cccc2C1=O` (stereo not given), in data set [1], the Ki is 970 nM.
As for `CCC1(c2cc(F)cc(F)c2)Oc2ccccc2-n2cccc2C1=O` (stereo not given), the inhibition constant Ki in data set [1] was 1500 nM; in data set [4], more than 10000 nM; in data set [6] it was 2700 nM; in [8], 3000 nM; in [9] it was 6.8 µM; in data set [10] it was 1700 nM. Also, the midpoint of inhibition in data set [19], the IC50, lay at 17.1 µM.
As to `CCC1(c2cccc(C)c2)Oc2ccccc2-n2cccc2C1=O` (stereo not given), the Ki in [1] was 70 nM; in [4], 1900 nM; in [6] it was 1100 nM; in data set [8] it was 250 nM; in data set [9] it was 4 µM; in [10], 100 nM. The concentration giving a half-maximal response (EC50) in data set [20] came to 350 nM; in data set [21], 11 nM; in data set [14], 425 nM; in data set [18], 3.25 nM. Also, the results for the IC50 in [20] and in data set [19] were 119 µM and 52 µM, respectively. The CC50 in data set [3], in data set [5], in data set [7] and in data set [15] was more than 1000 µM throughout. Further, the CI in data set [16] and in data set [17] was 0.04 throughout.
In the case of `CCC1(c2cccc(OC)c2)Oc2ccccc2-n2cccc2C1=O` (stereo not given), the inhibitory constant (Ki) in [1] was 60 nM; in [4] it was more than 10000 nM; in [6], 22 nM; in data set [8], 10 nM; in data set [9], more than 10 µM; in data set [10], 11 nM. The EC50 in data set [20] was 40 nM. The IC50 came out at 0.2 µM in data set [20] and 7 µM in data set [19]. The CC50 came to 200 µM in data set [3], 210 µM in data set [5], 280 µM in [7] and 230 µM in [15].
On to `CCC1(c2cccc(F)c2)Oc2ccccc2-n2cccc2C1=O` (stereo not given), for which the Ki amounted to 100 nM in data set [1]; 1500 nM in [4]; 70 nM in data set [6]; 400 nM in data set [8]; 4 µM in data set [9]; 160 nM in data set [10]. The CC50 in data set [3] worked out at 720 µM; in data set [5], 710 µM; in [7], 720 µM; in data set [15], 720 µM. The EC50 in the data set on C8166 [22] came out at 1100 nM; in the data set on CEM-SS [23], 72 nM. Besides, the IC50 is 13.8 µM with C8166 [22] and 2000 nM in the data set on CEM-SS [23].
As to `CCC1(c2cccc(C)c2)Oc2cccnc2-n2cccc2C1=O` (stereo not given), the Ki came to 21 nM in data set [1]; 1500 nM in data set [4]; 30 nM in [6]; 400 nM in [8]; 1.2 µM in data set [9]; 44 nM in [10]. Besides, the EC50 in the data set on C8166 [2] came out at 270 nM; in the data set with CEM-SS [11], 27 nM. For the same molecule, the concentration for half-maximal inhibition (IC50) is 7.2 µM in the data set on C8166 [2] and more than 2 µM in the data set on CEM-SS [11]. For the same molecule, the CC50 in data set [3] came to 400 µM; in data set [5], 400 µM; in data set [7] it was 380 µM; in data set [15], 410 µM.
On to `CCC1(c2cccs2)Oc2cccnc2-n2cccc2C1=O` (stereo not given), for which the Ki in data set [1] was 93 nM; in data set [4] it was 475 nM; in data set [6], 45 nM; in [8] it was 90 nM; in data set [9], 0.43 µM; in data set [10], 90 nM. Also, the 50% inhibitory concentration (IC50) is 20.5 µM in the data set with C8166 [2] and more than 2 µM in the data set on CEM-SS [11]. The CC50 in [3] was found to be 30 µM; in [5], 35 µM; in [7], 29 µM; in data set [15], 26 µM. In the data set with CEM-SS [11], this molecule returned a half-maximal effective concentration (EC50) of 150 nM.
